Compound activity (PubChem)
Sampled rows, rich in hits. Any-hit rate of the full collection: about 1.3%.
TAG inh = inhibitors of triacylglycerol accumulation, primary screen, cell-based, uHTS, fluorescence, H9c2; H9c2 cells, Nile Red lipid (TAG) fluorescence; cells loaded with 200 µM oleic acid; inhibition, % at 12.5 µM; actives 0.66% (n = 230,000); AID 651582, 2012;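 active means pattern-corrected inhibition of lipid staining of at least 50% with the nuclear-stain viability signal not falling by more than 50%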
sPLA2-III inh = human group III sPLA2 inhibitors, primary screen, biochemical, QFRET, BODIPY PC-A2 liposome substrate; QFRET BODIPY PC-A2 liposome hydrolysis, fluorescence; AID 743126, 2013; inhibition, % at 12.2 µM; actives 0.56% (n = 370,000); Group 3 secretory phospholipase A2 (Homo sapiens), Q9NZ20;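 active means inhibition above mean plus 3 SD of compounds lying within the high and low control bounds, cut at about 19% in these data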
Target sequence (Q9NZ20 whole entry, looked up): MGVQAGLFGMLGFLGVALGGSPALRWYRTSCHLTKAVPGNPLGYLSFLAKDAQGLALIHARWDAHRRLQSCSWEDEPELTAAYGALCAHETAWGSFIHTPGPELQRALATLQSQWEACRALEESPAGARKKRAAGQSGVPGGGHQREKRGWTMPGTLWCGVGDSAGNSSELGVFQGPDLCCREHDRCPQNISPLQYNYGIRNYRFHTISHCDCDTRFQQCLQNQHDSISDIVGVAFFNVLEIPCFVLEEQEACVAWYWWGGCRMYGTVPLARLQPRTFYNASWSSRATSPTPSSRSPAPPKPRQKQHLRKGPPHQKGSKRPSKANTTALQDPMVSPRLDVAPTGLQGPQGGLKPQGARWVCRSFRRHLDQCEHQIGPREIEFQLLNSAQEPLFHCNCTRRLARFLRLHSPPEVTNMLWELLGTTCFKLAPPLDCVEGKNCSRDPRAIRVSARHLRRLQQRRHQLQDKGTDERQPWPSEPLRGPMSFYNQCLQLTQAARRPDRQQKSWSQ
Efflux pump mplx = inhibitors of Candida efflux pumps in yeast, primary screen, S. cerevisiae, Nile Red, multiplex. S. cerevisiae Candida pump triplex. inhibition, % at 10 µM. actives 0.44% (n = 330,000). AID 485275, 2010;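 active means plate passing quality check with inhibition over a set limit, or well fluorescence over plate mean plus 4 SD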;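 further: Nile Red retained in pooled yeast measured as flow cytometry median fluorescence; higher means more Nile Red kept so more efflux inhibition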
MT1-MMP act inh = blockers of MT1-MMP proenzyme processing, primary screen, HT1080 RFP-PRO-GFP cells, GFP/RFP fluorescence. GFP/RFP ratio change, % at 20 µM. actives 0.061% (n = 360,000). AID 651647, 2012. GFP/RFP ratio fluorescence, overnight; percent of plate control window, DMSO zero. Matrix metalloproteinase-14 (Homo sapiens), P50281;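 active means GFP/RFP ratio change of at least 30% with cell ATP level not reduced by more than half and red fluorescence within 50% of control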
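system = RFP-PRO-GFP reporter HT1080 cells | dosing = 20 µM single dose, 1% DMSO | timing = overnight cell settling, then overnight compound exposure, 37 °C, 5% CO2 | read-out basis = GFP/RFP fluorescence ratio | controls = DMSO and RFP-L50D-GFP cell wells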
Yeast cmpd fluor = compound fluorescence in yeast efflux pump counter-screen; AID 588517; fluorescence ratio to DMSO, % at 10 µM; shares compounds with Efflux pump mplx; actives 4% (n = 1,700); S. cerevisiae AD/pABC3, flow cytometry;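 active means fluorescence ratio to DMSO above its plate's cutoff, the plate mean ratio plus 5 SD, cut at about 210% in these data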;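 further: unstained yeast with no Nile Red so the signal is compound autofluorescence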
Mdr1 pump inh = inhibitors of Candida albicans Mdr1 efflux, confirmation, flow cytometry, singleplex, Cherry Pick1 set | shares compounds with Efflux pump mplx | S. cerevisiae AD/CaMDR1, Nile Red efflux | inhibition, % at 10 µM | actives 1% (n = 1,700); in the data active means inhibition above about 26%;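 further: higher means more Nile Red retained so more efflux inhibition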
Cdr2 pump inh = inhibitors of Candida albicans Cdr2 efflux pump, confirmation, S. cerevisiae AD/CaCDR2, flow cytometry, cherry pick 1, singleplex; Nile Red retention ratio vs DMSO, % at 10 µM; actives 4% (n = 1,700); Nile Red retention; shares compounds with Efflux pump mplx; in the data active means Nile Red retention ratio vs DMSO above about 190%;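 further: higher ratio means more blocking of Cdr2 efflux of the dye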
CaCdr1 efflux inh = inhibitors of Candida albicans Cdr1 efflux pump, confirmation, S. cerevisiae AD/CaCDR1, flow cytometry, cherry pick 1, singleplex; shares compounds with Efflux pump mplx; Nile Red efflux; inhibition, % at 10 µM; actives 1% (n = 1,700);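 active means inhibition above the screen-wide mean plus twice its standard deviation, cut at about 32% in these data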
Numbers stand for hits.

`Cc1ccc(-c2cc(-c3nnc(SCC(=O)Nc4nccs4)n3N)[nH]n2)cc1` gave sPLA2-III inh inactive.
`C[C@H](CO)N1C[C@H](C)[C@@H](CN(C)C(=O)Nc2ccc(F)cc2)Oc2cc(Br)ccc2S1(=O)=O` gave TAG inh inactive, sPLA2-III inh inactive and MT1-MMP act inh inactive.
`CCN(C)C1CN(Cc2cn(CCCC(=O)OC)nn2)S(=O)(=O)C1` (configuration not stated) gave sPLA2-III inh inactive and MT1-MMP act inh inactive.
Screening CC(C)C[C@H](NC(=O)OC(C)(C)C)C(=O)N[C@@H](CO)[C@H](O)[C@@H]1C[C@@H]1C(=O)NC1CCCCC1 returned sPLA2-III inh inactive, Efflux pump mplx inactive and MT1-MMP act inh inactive.
CCCc1cc(=O)[nH]c(SCC(=O)Nc2sc3c(c2C(N)=O)CCCC3)n1 was read as TAG inh inactive, sPLA2-III inh inactive, Efflux pump mplx inactive and MT1-MMP act inh inactive.
Screening CCN1/C(=C/c2ccc3cc(C)ccc3[n+]2CC)Sc2ccccc21 returned sPLA2-III inh inactive, Efflux pump mplx 3.0, MT1-MMP act inh inactive, Mdr1 pump inh inactive, Cdr2 pump inh inactive and CaCdr1 efflux inh inactive.
For CC(C)(C)C(=O)Nc1cc(S(=O)(=O)Nc2ccc(Cl)cc2)ccc1Cl the results were sPLA2-III inh inactive, Efflux pump mplx inactive and MT1-MMP act inh inactive.
Screening COc1cc(OC)c(C2C(C(=O)Nc3ccc(C)cc3C)=C(C)Nc3ncnn32)cc1OC (configuration not stated) returned sPLA2-III inh inactive, Efflux pump mplx 0.8, MT1-MMP act inh inactive, Yeast cmpd fluor inactive, Mdr1 pump inh inactive, Cdr2 pump inh inactive and CaCdr1 efflux inh inactive.
For CCOC(=O)Cc1cc(-c2ccc(OC)cc2)nc2ccc3ccccc3c12 the results were TAG inh inactive, sPLA2-III inh inactive, Efflux pump mplx 10, MT1-MMP act inh inactive, Yeast cmpd fluor inactive, Mdr1 pump inh inactive, Cdr2 pump inh inactive and CaCdr1 efflux inh inactive.
For CN(CC(=O)Nc1ccccc1Cl)C(=O)COC(=O)CSc1ccc(Cl)cc1 the results were TAG inh inactive, sPLA2-III inh inactive, Efflux pump mplx inactive and MT1-MMP act inh inactive.
Screening Cc1cc(Cl)c(OCCCn2ccnc2)c(Br)c1 returned sPLA2-III inh inactive, Efflux pump mplx 16, MT1-MMP act inh inactive, Yeast cmpd fluor inactive, Mdr1 pump inh inactive, Cdr2 pump inh inactive and CaCdr1 efflux inh inactive.
`O=C(Nc1ccc(-c2csc(Nc3ccc(Cl)cc3)n2)cc1)c1cccc(C(F)(F)F)c1` gave sPLA2-III inh inactive and Efflux pump mplx inactive.
Screening O=[N+]([O-])c1cc(C(F)(F)F)ccc1NCCc1ccccn1 returned TAG inh inactive, sPLA2-III inh inactive, Efflux pump mplx 0.9, MT1-MMP act inh inactive, Yeast cmpd fluor inactive, Mdr1 pump inh inactive, Cdr2 pump inh inactive and CaCdr1 efflux inh inactive.
For CS(=O)(=O)Nc1ccc(C(=O)Nc2ccc3c(c2)OCCO3)cc1 the results were Efflux pump mplx 9.0, Yeast cmpd fluor inactive, Mdr1 pump inh inactive, Cdr2 pump inh inactive and CaCdr1 efflux inh inactive.
CC(=O)Oc1cccc(/C=c2\sc3nc(-c4ccco4)nn3c2=O)c1 was read as TAG inh inactive, sPLA2-III inh inactive, Efflux pump mplx inactive, MT1-MMP act inh inactive, Yeast cmpd fluor inactive, Mdr1 pump inh inactive, Cdr2 pump inh inactive and CaCdr1 efflux inh inactive.
For C/C(=N/NC(=O)c1cc(C)[nH]n1)c1ccncc1 the results were sPLA2-III inh inactive, Efflux pump mplx inactive and MT1-MMP act inh inactive.
Screening COc1ccc(/C=N/N=C2/NC(=O)C(CC(=O)O)S2)cc1OCc1ccc(Cl)cc1 (configuration not stated) returned sPLA2-III inh inactive, Efflux pump mplx 12.7, MT1-MMP act inh inactive, Yeast cmpd fluor inactive, Mdr1 pump inh inactive, Cdr2 pump inh inactive and CaCdr1 efflux inh inactive.
For CCN1CCN(c2ccc(S(=O)(=O)N3CCOCC3)cc2NC(=O)c2cc(Cl)nc3ccccc23)CC1 the results were TAG inh inactive, sPLA2-III inh inactive, Efflux pump mplx inactive and MT1-MMP act inh inactive.
Screening C=C(C)C(=O)Oc1ccc(N2C(=O)[C@@H]3C4C=CC(C4)[C@@H]3C2=O)cc1 returned sPLA2-III inh inactive, Efflux pump mplx inactive and MT1-MMP act inh inactive.
COc1ccc(CCNC(=O)COC(=O)CCC(=O)c2ccc(F)cc2)cc1OC was read as TAG inh inactive, sPLA2-III inh inactive, Efflux pump mplx inactive and MT1-MMP act inh inactive.
For CCC1=C(OC(=O)N(CC)CC)N2C(=O)OC(=NCCOC)[C@]2(Cc2ccccc2)[C@H]2C1=CC[C@H]1C(=O)N(CC(=O)OC)C(=O)[C@H]12 the results were TAG inh inactive, sPLA2-III inh inactive, Efflux pump mplx inactive and MT1-MMP act inh inactive.
For OCCN=C1CCCc2c1[nH]c1ccc(Cl)cc21 the results were TAG inh inactive, sPLA2-III inh inactive, Efflux pump mplx 0.6, MT1-MMP act inh inactive, Yeast cmpd fluor inactive, Mdr1 pump inh inactive, Cdr2 pump inh inactive and CaCdr1 efflux inh inactive.
`CCn1cc(CNC(=O)c2cccc([N+](=O)[O-])c2)c(C)n1` gave TAG inh inactive, sPLA2-III inh inactive, Efflux pump mplx 11.1, MT1-MMP act inh inactive, Yeast cmpd fluor inactive, Mdr1 pump inh inactive, Cdr2 pump inh inactive and CaCdr1 efflux inh inactive.
`COC(=O)C1CN(Cc2ccc(C)cc2)CCS(=O)(=O)N1Cc1cn(Cc2ccccc2)nn1` (configuration not stated) gave sPLA2-III inh inactive.
`C(=N\Nc1nc2ccccc2[nH]1)/c1cccs1` gave TAG inh inactive, sPLA2-III inh inactive, Efflux pump mplx inactive and MT1-MMP act inh inactive.
Screening CS(=O)(=O)c1ccc(NCCc2ccccn2)c([N+](=O)[O-])c1 returned sPLA2-III inh inactive, Efflux pump mplx inactive and MT1-MMP act inh inactive.
Screening Cc1ccc([N+](=O)[O-])cc1S(=O)(=O)Nc1ccc(O)c(Sc2ncn[nH]2)c1 returned TAG inh inactive, sPLA2-III inh inactive, Efflux pump mplx inactive and MT1-MMP act inh inactive.
Screening C=CCn1c(SCc2cc(=O)n3ccsc3n2)nc2ccccc2c1=O returned TAG inh inactive, sPLA2-III inh inactive, Efflux pump mplx 0.5, MT1-MMP act inh inactive, Yeast cmpd fluor inactive, Mdr1 pump inh inactive, Cdr2 pump inh inactive and CaCdr1 efflux inh inactive.
